Measured values taken from ChEMBL document CHEMBL3272188, “Inhibitors of Bacillus subtilis DNA polymerase III. 6-(arylalkylamino)uracils and 6-anilinouracils” (J Med Chem, 1977).

Experiments:
Bacillus subtilis = assay: Inhibition of wild-type Bacillus subtilis DNA polymerase 3-mediated dGTP truncated DNA synthesis assessed as inhibition of incorporation of [3H]TMP at 1 mM
Outline: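 Single-concentration test at 1 mM inhibitor in pol III truncated DNA synthesis with dGTP omitted.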

[1] = Inhibition of Bacillus subtilis DNA polymerase 3/azp-12 mutant-mediated dGTP truncated DNA synthesis assessed as inhibition of incorporation of [3H]TMP
[2] = Inhibition of wild-type Bacillus subtilis DNA polymerase 3-mediated dGTP truncated DNA synthesis assessed as inhibition of incorporation of [3H]TMP
Outline: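 Pol III truncated DNA synthesis run with dGTP omitted from the reaction. The reported Ki is the inhibitor concentration giving 50% inhibition of enzyme activity.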

Compound	inhibition (Bacillus subtilis) [%]	Ki [1] [µM]	Ki [2] [µM]
O=c1cc(NCc2ccc([N+](=O)[O-])cc2)[nH]c(=O)[nH]1	–	–	5.2
Nc1ccc(CNc2cc(=O)[nH]c(=O)[nH]2)cc1	–	156	17
O=c1cc(NCC2CCCCC2)[nH]c(=O)[nH]1	< 10	–	–
CC(Nc1cc(=O)[nH]c(=O)[nH]1)c1ccccc1 (configuration not stated)	< 10	–	–
CC(=O)Nc1ccc(CNc2cc(=O)[nH]c(=O)[nH]2)cc1	–	–	2300
Oc1cc(Nc2ccc3c(c2)CCC3)nc(O)n1	–	–	0.4

Other lines, results leading:

inhibition (Bacillus subtilis) [%]	Ki [1] [µM]	Ki [2] [µM]	Compound
< 10	–	–	Oc1cc(NCCCCc2ccccc2)nc(O)n1
–	2.5	2.3	Oc1cc(NCc2ccccc2)nc(O)n1
–	–	2000	Oc1cc(NCCCc2ccccc2)nc(O)n1
–	–	1	Cc1ccc(Nc2cc(O)nc(O)n2)cc1C
–	–	27.5	Cc1cccc(Nc2cc(O)nc(O)n2)c1
–	–	20.4	Cc1ccc(Nc2cc(O)nc(O)n2)cc1
< 10	–	–	Oc1cc(Nc2ccccc2)nc(O)n1
–	30	31.7	Oc1cc(NCCc2ccccc2)nc(O)n1
